Bioassay records: PubChem, Sanford-Burnham Center for Chemical Genomics
Rows were chosen to be rich in hits. Some 0.72% of all compounds tested hit in one or more screens of this group.
mIAP act: activators of mouse IAP, primary screen, biochemical, luminescence, uHTS; intestinal alkaline phosphatase [Mus musculus]; muIAP, CDP-Star luminescence, 30 min; active compounds read high; 1 = vehicle-only enzyme signal, 0 = enzyme-free wells; activation factor at 10 µM; hit rate 0.24% among 330,000;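 active = activation factor of at least 2 at 20 µM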
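Assay system: mouse IAP enzyme / Compound: DMSO-dissolved test compounds / Timing: 30 min, room temperature / Measured by: luminescence from enzymatic CDP-Star hydrolysis / Control set: DMSO-only wells, enzyme-free buffer wells as negative control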
hIAP activ: human IAP activators, primary screen, biochemical, luminescence, uHTS; hit rate 0.16% among 330,000; activation factor at 10 µM; AID 2524, 2010; purified human IAP, CDP-Star luminescence, 30 min; active compounds read high; 1 = vehicle-only enzyme, 0 = enzyme-free background;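 active = activation factor of the enzyme at least 2-fold when tested at 20 µM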
Target sequence (P09923 whole entry, looked up): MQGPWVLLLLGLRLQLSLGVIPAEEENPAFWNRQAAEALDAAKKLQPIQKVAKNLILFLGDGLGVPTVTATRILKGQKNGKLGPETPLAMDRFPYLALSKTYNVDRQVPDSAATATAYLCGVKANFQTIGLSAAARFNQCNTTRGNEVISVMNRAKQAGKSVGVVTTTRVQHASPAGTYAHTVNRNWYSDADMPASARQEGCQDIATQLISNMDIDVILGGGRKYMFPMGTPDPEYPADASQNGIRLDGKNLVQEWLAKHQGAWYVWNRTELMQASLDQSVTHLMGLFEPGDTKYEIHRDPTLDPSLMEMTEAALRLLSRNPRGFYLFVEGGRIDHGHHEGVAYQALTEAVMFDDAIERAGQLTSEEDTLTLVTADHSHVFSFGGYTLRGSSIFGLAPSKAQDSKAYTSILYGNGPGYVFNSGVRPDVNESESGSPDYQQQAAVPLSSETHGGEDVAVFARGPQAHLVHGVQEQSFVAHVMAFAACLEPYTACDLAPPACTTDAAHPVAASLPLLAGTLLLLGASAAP
hIAP block: human IAP inhibitors, primary screen, biochemical, luminescence, uHTS; Intestinal-type alkaline phosphatase (Homo sapiens), P09923; purified IAP, CDP-Star luminescence, 30 min; inhibition, % at 10 µM; hit rate 0.12% among 330,000; AID 2544, 2010;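 active = inhibition reaching a set limit with compound at 10 µM in the primary screen, cut at about 35% in these data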
mIAP block: inhibitors of mouse IAP, primary screen, biochemical, luminescence, uHTS; AID 2806, 2010; intestinal alkaline phosphatase [Mus musculus]; inhibition, % at 10 µM; purified mouse IAP, CDP-Star luminescence, 30 min; hit rate 0.2% among 330,000;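 active = inhibition of at least 40% at 10 µM in the primary screen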
bIAP inhibitor: bovine intestinal alkaline phosphatase inhibitors, primary screen, selectivity assay for TNAP inhibitor project, biochemical, bovine IAP, CDP-star luminescence. inhibition, % at 20 µM. 190,000 tested, under 10 active. AID 1019, 2008. alkaline phosphatase, intestinal [Bos taurus]. purified bovine IAP, 30 min;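 active = over 50% inhibition of intestinal alkaline phosphatase at 20 µM in the single-dose screen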
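System: purified bovine intestinal alkaline phosphatase (IAP) enzyme; Input: IAP diluted 1/65,000,000 in the well; Measured by: CDP-star luminescence signal; Compound dosing: 20 µM single dose; Incubation: 30 min reaction at room temperature.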
bIAP act: bovine intestinal alkaline phosphatase activators, primary screen, biochemical, bovine IAP, CDP-star luminescence; AID 1016, 2008; hit rate 0.17% among 200,000; activation factor at 20 µM; purified bovine IAP, 30 min; active compounds read high; fold of DMSO-control signal, blank-subtracted; alkaline phosphatase, intestinal [Bos taurus];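 active = activation factor of 2 or more at 20 µM, a signal rise over negative controls twice the positive control's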
mIAP inh conf: inhibitors of mouse IAP, confirmation, biochemical, luminescence, single concentration; shares compounds with mIAP block; purified mouse IAP, CDP-Star luminescence, 30 min; inhibition, % at 10 µM; hit rate 4.7% among 11,000;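 active = inhibition of at least 40% at 10 µM in either of the two replicates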
Numbers stand for hits; n = inactive; x = not tested or not shown.

SMILES	mIAP act	hIAP activ	hIAP block	mIAP block	bIAP inhibitor	bIAP act	mIAP inh conf
Cc1ccc(C2CC(=O)N3CN(c4ccc(Br)cc4)CSC3=C2C#N)o1 (centres undefined)	n	n	n	61	n	n	63
O=C1CN(C(=O)COC(=O)c2ccc(Cl)c(S(=O)(=O)N3CCCCC3)c2)c2ccccc2N1	n	n	n	n	x	x	x
Cc1ccc(S(=O)(=O)Nc2ccc(O)c(Sc3ncn[nH]3)c2)cc1	n	n	n	49.9	n	n	65.1
Cc1ccc(Nc2nc(-c3ccc(O)c(O)c3)cs2)nc1	n	n	n	46.0	n	n	52.4
O=S(=O)(NCc1ccccn1)c1ccccn1	n	n	n	n	x	x	x
Cc1cc(-c2ccccc2)n(-c2ccccc2)n1	n	n	n	72	x	x	85
C/C(=N/NC(=O)c1cc(-c2ccccc2)nc2c(Cl)cccc12)c1cccnc1	n	n	n	n	x	x	x
C/C(CC(=O)Nc1ccc2ccccc2c1)=N\NC(=O)c1ccc(O)c(O)c1	n	n	n	46	x	x	67
Nc1c(C(=O)Nc2ccccc2F)sc2nc(-c3ccco3)ccc12	n	n	n	47.5	n	n	61.0
Oc1cccc(NC(=S)Nc2ccc(SC(F)F)cc2)c1	n	n	n	n	n	n	x
COc1ccccc1CNC(=O)C1(NC(=O)Nc2ccc(C)cc2)CCCCC1	5.9	2.83	n	n	n	4.9	n
CCOc1ccc(N2CSC3=C(C#N)C(c4ccco4)CC(=O)N3C2)cc1 (centres undefined)	n	n	n	74	n	n	81
CCOc1ccccc1NC(=O)CCNS(=O)(=O)c1ccc2[nH]c(=O)oc2c1	n	n	n	n	x	x	x
COc1ccc(NC(=O)CCNS(=O)(=O)c2ccc3[nH]c(=O)oc3c2)cc1Cl	n	n	n	44.5	x	x	64.7
CC(=O)N/C(=N\OCc1ccc(Br)cc1)c1nonc1NC(C)=O	n	n	n	n	n	n	x
O=C(Nc1cccc(-c2cccc(Cl)c2)c1)C1CCN(Cc2ccccn2)CC1	n	n	n	n	x	x	x
CC1(C(=O)OCC(=O)Nc2cccc(S(=O)(=O)NC3=NCCCCC3)c2)CC1(Cl)Cl (centres undefined)	n	n	n	n	n	n	x
CC(C)(C)C(=O)Nc1cc(S(=O)(=O)N2CCCCC2)ccc1N1CCCCC1	n	n	n	n	n	n	x
O=C(CN1C(=O)/C(=C/c2ccco2)SC1=S)Nc1ccc(O)c(C(=O)O)c1	n	n	n	75	x	x	76
Cc1cc2nc3s/c(=C/c4ccc(-c5ccccc5C(=O)O)o4)c(=O)n3c2cc1C	n	n	n	n	x	x	x
C#CCOCCOCCOCCNc1nc(N2CCOCC2)nc(N2CCN(C(=O)CCCCCCCCCCNC(=O)[C@@H]([C@H](C)CC)n3cc(CCCCCN)nn3)CC2)n1	n	n	n	n	x	x	x
CC(C(=O)Nc1ccc(C(=O)O)c(O)c1)N1C(=O)/C(=C\c2ccco2)SC1=S (centres undefined)	n	n	n	62	x	x	73
O=C(Nc1ccccc1)NC1CC2CCC(C1)N2Cc1nnnn1Cc1ccc2c(c1)OCO2 (centres undefined)	2.49	n	n	n	n	n	n
CC(C)NC(=O)Nc1ccc2c(c1)C(=O)N([C@H](C)CO)C[C@H](C)[C@@H](CN(C)C(=O)NC1CCCCC1)O2	n	n	n	n	x	x	x
CC(C)n1cc(C(=O)N2CCCC(N3CCN(c4cccc(Cl)c4)CC3)C2)cn1 (centres undefined)	n	n	n	n	x	x	x
SMILES	mIAP act	hIAP activ	hIAP block	mIAP block	bIAP inhibitor	bIAP act	mIAP inh conf
Nc1cc(=O)[nH]c2nnc(SCC(=O)Nc3cccc4ccccc34)n12	n	n	n	n	x	x	x
O=C(NCCCc1ccccc1)Nc1ccccc1	n	n	n	n	n	n	x
O=C1/C(=C\c2ccc(O)cc2)SC(=S)N1/N=C/c1ccc(O)cc1	n	n	n	49	x	x	57
COc1cccc(NC(=O)NCC2CCN(Cc3ccc(F)cc3)CC2)c1	n	n	n	n	x	x	x
CC(C)c1ccc(NC(=O)NC2(C(=O)NCc3cccnc3)CCCCC2)cc1	n	n	n	n	x	x	x
O=C(C[C@H]1C/C=C\C[C@@H](Cc2ccc(F)cc2)C(=O)OC[C@@H]2CCCN2C1=O)NCCO	n	n	n	n	x	x	x
CC1(C)Cc2c(sc(NC(=O)c3ccccc3Cl)c2C(=O)O)CO1	n	n	n	n	n	n	x
COc1ccnc2c1c(=O)n(Cc1ccc(Cl)cc1Cl)c(=O)n2C	n	n	n	n	x	x	x
Brc1ccc(C2Nc3cccc4cccc(c34)N2)o1	n	n	n	44	n	n	53
O=C(N/N=C/c1cn(Cc2cccc(F)c2)c2ccccc12)c1cc(O)cc(O)c1	n	n	n	68	x	x	67
C#CCOCCOCCOCCNc1nc(N2CCN(C(=O)CCCCCCCCCCNC(=O)[C@H](CO)n3cc(CCCSC)nn3)CC2)nc(N2CCN(C(=O)CCCCCCCCCCNC(=O)[C@H](CCCCN)n3cc(CCO)nn3)CC2)n1	n	n	n	n	x	x	x
C[C@H](CO)N1C[C@H](C)[C@@H](CN(C)S(=O)(=O)c2ccccc2)Oc2ccc(NC(=O)C3CCCCC3)cc2C1=O	n	n	n	n	x	x	x
O=C(Nc1cccc(Cl)c1)Nc1cc(S(=O)(=O)N2CCCCC2)ccc1Cl	3.57	n	n	n	n	n	n
COc1cc(NC(=O)NC2Cc3ccccc3C2)cc(OC)c1	3.37	n	n	n	x	x	n
CC(C(=O)N(C)C1CCS(=O)(=O)C1)N1C(=O)/C(=C/c2ccco2)SC1=S (centres undefined)	n	n	n	40	x	x	50
N#Cc1cccc(NC(=O)CCNS(=O)(=O)c2ccc3[nH]c(=O)oc3c2)c1	n	n	n	74.9	x	x	74.6
C#CCOCCOCCOCCNc1nc(N2CCN(C(=O)CCCCCCCCCCNC(=O)[C@@H](CCC(=O)O)n3cc(CCCCCN)nn3)CC2)nc(N2CCN(C(=O)CCCCCCCCCCNC(=O)[C@H]([C@@H](C)CC)n3cc(CCCCCN)nn3)CC2)n1	2.2	n	n	n	x	x	n
O=C(NCCCCc1ccccc1)Nc1cccc(F)c1	2.5	n	n	n	x	x	n
O=C(NC1CCCCC1)Oc1cc2oc(=O)sc2cc1Br	n	n	n	60	x	x	81
Cc1ccc(CN(C)S(=O)(=O)c2c(C)noc2/C=C/N(C)C)cc1	n	n	n	n	x	x	x
Cc1cc(F)ccc1S(=O)(=O)Nc1ccc(O)c(Sc2ncn[nH]2)c1	n	n	n	69.7	x	x	65.9
c1coc(-c2nnc(-c3ccco3)nn2)c1	n	n	n	71	x	x	81
O=C(NCc1ccccc1)Nc1cccc2ccccc12	n	n	n	n	n	n	x
CC[C@H](C)[C@@H](C(=O)NCCCCCCCCCCC(=O)N1CCN(C(=O)OC(C)(C)C)CC1)n1cc(CCCCN=C(NC(=O)OC(C)(C)C)NC(=O)OC(C)(C)C)nn1	2.3	n	n	n	x	x	n
COC(=O)[C@@H](CC(C)C)NS(=O)(=O)N(Cc1ccccc1)[C@@H](CC(C)C)C(=O)OC	n	n	n	n	x	x	x
O=C(Nc1ccc(Cl)c(Cl)c1)Nc1cc(C(=O)N2CCOCC2)ccc1N1CCCCC1	10.1	n	n	n	x	x	n
